# Test results published in ChEMBL document CHEMBL1147857, “A chromone analog inhibits TNF-alpha induced expression of cell adhesion molecules on human endothelial cells via blocking NF-kappaB activation” (Bioorg Med Chem, 2007).
# Activity calls are given as the source filed them. No cut-off for these calls is given here.
# Tests used:
# [1] = Cytotoxicity against HUVEC cells assessed as cell viability at 90 ug/ml after 24 hrs by MTT assay; assay type: cell-based; conditions: human, read-out: Activity
# Procedure, shortened: (§1)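 Primary HUVECs were isolated by mild trypsinization, grown in M-199 with 15% FCS and ECGF, and used at passages 3–4. Cells got compound or 0.25% DMSO vehicle for 24 h. MTT (5 mg/ml) was added for the final 4 h, formazan dissolved in DMSO, and A570 read. Trypan blue exclusion confirmed the result. Runs were done at least 3 times in triplicate wells.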
# HUVEC [2] = experiment: Inhibition of TNF-alpha-induced ICAM1 expression in HUVEC cells at 90 ug/ml after 2 hrs by ELISA; assay type: functional; conditions: Homo sapiens
# Procedure, shortened: (§2)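 Cell-ELISA: HUVECs were pretreated with compound for 2 h, then given TNF-α 10 ng/ml for 16 h (ICAM-1, VCAM-1) or 4 h (E-selectin). Cells were fixed in 1% glutaraldehyde and blocked with 3% milk. Specific mAbs were applied overnight at 4 °C, then HRP goat anti-mouse, with OPD substrate at pH 4.5. The reaction was stopped with H2SO4 and A490 read. % inhibition = [1 − A490(compound)/A490(control)] × 100. Three independent experiments.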
# HUVEC [3] = experiment: Inhibition of TNF-alpha-induced ICAM1 expression in HUVEC cells after 2 hrs by ELISA; assay type: functional, cell-based; conditions: Homo sapiens; procedure, shortened: as §2
# Liver microsomes [4] = experiment: Inhibition of NADPH-catalyzed lipid peroxidation in Wistar rat liver microsome at 90 ug/ml after 10 mins; assay type: functional
# Procedure, shortened: (§3)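 Liver microsomes came from male Wistar rats of about 200 g. Each mix held microsomes (1 mg protein), 0.025 M Tris-HCl pH 7.5, 3 mM ADP and 0.15 mM FeCl3. Mixes were preincubated 10 min at 37 °C, then 10 min with compound in DMSO. Peroxidation was started with 0.5 mM NADPH and stopped with TCA/HCl/TBA. Samples were heated at 95 °C for 30 min and TBA-reactive substance read at 535 nm.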
# HUVEC [5] = experiment: Inhibition of TNF-alpha-induced E-selectin expression in HUVEC cells at 90 ug/ml after 2 hrs by ELISA; assay type: functional; conditions: Homo sapiens; procedure, shortened: as §2
# HUVEC [6] = experiment: Inhibition of TNF-alpha-induced VCAM1 expression in HUVEC cells at 90 ug/ml after 2 hrs by ELISA; assay type: functional; conditions: Homo sapiens; procedure, shortened: as §2
# HUVEC [7] = experiment: Inhibition of TNF-alpha-induced ICAM1 expression in HUVEC cells at 90 ug/ml after 2 hrs by flow cytometry; assay type: functional; conditions: Homo sapiens
# Procedure, shortened: (§4)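 Flow cytometry: HUVECs were pretreated with compound for 2 h, then given TNF-α 10 ng/ml for 16 h (ICAM-1, VCAM-1) or 4 h (E-selectin). Cells were dislodged and stained with mAb (1.0 µg/10^6 cells, 30 min, 4 °C), then FITC goat anti-mouse IgG. Cells were fixed in 1% paraformaldehyde and 20,000 events acquired. Autofluorescence was subtracted and mean fluorescence intensity taken from three independent experiments.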
# HUVEC [8] = experiment: Inhibition of TNF-alpha-induced E-selectin expression in HUVEC cells at 90 ug/ml after 2 hrs by flow cytometry; assay type: functional; conditions: Homo sapiens; procedure, shortened: as §4
# HUVEC [9] = experiment: Inhibition of TNF-alpha-induced VCAM1 expression in HUVEC cells at 90 ug/ml after 2 hrs by flow cytometry; assay type: functional; conditions: Homo sapiens; procedure, shortened: as §4
# HUVEC [10] = experiment: Inhibition of TNF-alpha-induced VCAM1 expression in HUVEC cells after 2 hrs by ELISA; assay type: functional, cell-based; conditions: Homo sapiens; procedure, shortened: as §2
# HUVEC [11] = experiment: Inhibition of TNF-alpha-induced E-selectin expression in HUVEC cells after 2 hrs by ELISA; assay type: functional, cell-based; conditions: Homo sapiens; procedure, shortened: as §2
# Neutrophil [12] = experiment: Inhibition of TNF-alpha-induced adhesion of neutrophils to endothelium after 2 hrs by neutrophil adhesion assay; assay type: functional, cell-based; conditions: Homo sapiens
# Procedure, shortened: (§5)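 Static adhesion: HUVEC monolayers were pretreated with compound for 2 h, then given TNF-α 10 ng/ml for 6 h. Neutrophils from healthy donor blood (dextran sedimentation, Ficoll-Hypaque, hypotonic lysis) were added at 6 × 10^4/well and left 1 h at 37 °C. Bound cells were measured with OPD/CTAB/aminotriazole substrate at A490. % inhibition was calculated as for the ELISA. Three independent experiments.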
# Neutrophil [13] = experiment: Inhibition of TNF-alpha-induced adhesion of neutrophils to endothelium at 90 ug/ml after 2 hrs by neutrophil adhesion assay; assay type: functional; conditions: Homo sapiens; procedure, shortened: as §5
# HUVEC [14] = experiment: Blockade of TNF-alpha-induced p65 nuclear translocation in HUVEC cells after 2 hrs by Western blot; assay type: functional, cell-based; conditions: Homo sapiens
# Procedure, shortened: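 HUVECs (2 × 10^6) were pretreated with or without compound for 2 h, then given TNF-α 10 ng/ml for 30 min. Extracts ran on 8% SDS-PAGE and were blotted with anti-p65, with γ-tubulin as loading control. Detection used an HRP anti-rabbit secondary and DAB.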
# HUVEC [15] = experiment: Inhibition of TNF-alpha-induced NF-kappaB activation in HUVEC after 2 hrs by […] mobility shift assay; assay type: functional, cell-based; conditions: Homo sapiens
# Procedure, shortened: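 HUVECs were pretreated with compound for 2 h, then given TNF-α 10 ng/ml for 30 min. Nuclear extract (10 µg) was incubated with 40–80 fmol of 32P-labelled NF-κB oligonucleotide in HEPES/NaCl/Tris buffer pH 7.5 with poly(dI-dC), 30 min at room temperature. Complexes were resolved on a 4% native gel and seen by autoradiography. Specificity was checked with excess unlabelled oligo.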
# [16] = Cytotoxicity against HUVEC cells assessed as cell viability at 70 ug/ml after 24 hrs by MTT assay; assay type: cell-based; conditions: human, read-out: Activity; procedure, shortened: as §1
# HUVEC [17] = experiment: Inhibition of TNF-alpha-induced ICAM1 expression in HUVEC cells at 70 ug/ml after 2 hrs by ELISA; assay type: functional; conditions: Homo sapiens; procedure, shortened: as §2
# Liver microsomes [18] = experiment: Inhibition of NADPH-catalyzed lipid peroxidation in Wistar rat liver microsome at 70 ug/ml after 10 mins; assay type: functional; procedure, shortened: as §3
# [19] = Cytotoxicity against HUVEC cells assessed as cell viability at 100 ug/ml after 24 hrs by MTT assay; assay type: cell-based; conditions: human, read-out: Activity; procedure, shortened: as §1
# HUVEC [20] = experiment: Inhibition of TNF-alpha-induced ICAM1 expression in HUVEC cells at 100 ug/ml after 2 hrs by ELISA; assay type: functional; conditions: Homo sapiens; procedure, shortened: as §2
# Liver microsomes [21] = experiment: Inhibition of NADPH-catalyzed lipid peroxidation in Wistar rat liver microsome at 100 ug/ml after 10 mins; assay type: functional; procedure, shortened: as §3
# [22] = Cytotoxicity against HUVEC cells assessed as cell viability at 80 ug/ml after 24 hrs by MTT assay; assay type: cell-based; conditions: human, read-out: Activity; procedure, shortened: as §1
# HUVEC [23] = experiment: Inhibition of TNF-alpha-induced ICAM1 expression in HUVEC cells at 80 ug/ml after 2 hrs by ELISA; assay type: functional; conditions: Homo sapiens; procedure, shortened: as §2
# Liver microsomes [24] = experiment: Inhibition of NADPH-catalyzed lipid peroxidation in Wistar rat liver microsome at 80 ug/ml after 10 mins; assay type: functional; procedure, shortened: as §3
# [25] = Cytotoxicity against HUVEC cells assessed as cell viability at 60 ug/ml after 24 hrs by MTT assay; assay type: cell-based; conditions: human, read-out: Activity; procedure, shortened: as §1
# HUVEC [26] = experiment: Inhibition of TNF-alpha-induced ICAM1 expression in HUVEC cells at 60 ug/ml after 2 hrs by ELISA; assay type: functional; conditions: Homo sapiens; procedure, shortened: as §2
# Liver microsomes [27] = experiment: Inhibition of NADPH-catalyzed lipid peroxidation in Wistar rat liver microsome at 60 ug/ml after 10 mins; assay type: functional; procedure, shortened: as §3
# [28] = Cytotoxicity against HUVEC cells assessed as cell viability at 110 ug/ml after 24 hrs by MTT assay; assay type: cell-based; conditions: human, read-out: Activity; procedure, shortened: as §1
# HUVEC [29] = experiment: Inhibition of TNF-alpha-induced ICAM1 expression in HUVEC cells at 110 ug/ml after 2 hrs by ELISA; assay type: functional; conditions: Homo sapiens; procedure, shortened: as §2
# Liver microsomes [30] = experiment: Inhibition of NADPH-catalyzed lipid peroxidation in Wistar rat liver microsome at 110 ug/ml after 10 mins; assay type: functional; procedure, shortened: as §3
smiles,measurement,setting,value
C=CCOC(=O)/C=C/c1coc2ccccc2c1=O,"viability at 24 h, 90 ug/ml",[1],95%
same,inhibition at 90 µg/mL,HUVEC [2],64.5%
same,IC50,HUVEC [3],251 µM
same,inhibition,Liver microsomes [4],43.4%
CCOC(=O)/C=C/c1coc2ccccc2c1=O,inhibition at 90 µg/mL,HUVEC [5],> 95%
same,inhibition at 90 µg/mL,HUVEC [6],> 95%
same,"viability at 24 h, 90 ug/ml",[1],96%
same,inhibition at 90 µg/mL,HUVEC [7],95%
same,inhibition at 90 µg/mL,HUVEC [8],95%
same,inhibition at 90 µg/mL,HUVEC [2],90%
same,IC50,HUVEC [3],184 µM
same,inhibition at 90 µg/mL,HUVEC [9],95%
same,Activity,HUVEC [10],Dose-dependent effect
same,Activity,HUVEC [11],Dose-dependent effect
same,Activity,Neutrophil [12],Dose-dependent effect
same,inhibition at 90 µg/mL,Neutrophil [13],65%
same,Activity,HUVEC [14],Active
same,Activity,HUVEC [15],Active
same,inhibition,Liver microsomes [4],52.9%
CC(C)OC(=O)/C=C/c1coc2ccccc2c1=O,"viability at 24 h, 70 ug/ml",[16],98%
same,inhibition at 70 µg/mL,HUVEC [17],73.5%
same,IC50,HUVEC [3],232 µM
same,inhibition,Liver microsomes [18],50.8%
C=CCOC(=O)/C=C/c1coc2cc(O)ccc2c1=O,"viability at 24 h, 100 ug/ml",[19],97%
same,inhibition at 100 µg/mL,HUVEC [20],55.2%
same,IC50,HUVEC [3],273 µM
same,inhibition,Liver microsomes [21],13.3%
CCOC(=O)/C=C/c1coc2cc(O)ccc2c1=O,"viability at 24 h, 90 ug/ml",[1],95%
same,inhibition at 90 µg/mL,HUVEC [2],68.2%
same,IC50,HUVEC [3],269 µM
same,inhibition,Liver microsomes [4],32.3%
CCCOC(=O)/C=C/c1coc2ccccc2c1=O,"viability at 24 h, 80 ug/ml",[22],97%
same,inhibition at 80 µg/mL,HUVEC [23],81.8%
same,IC50,HUVEC [3],227 µM
same,inhibition,Liver microsomes [24],42.5%
CC(C)OC(=O)/C=C/c1coc2cc(O)ccc2c1=O,"viability at 24 h, 60 ug/ml",[25],96%
same,inhibition at 60 µg/mL,HUVEC [26],52.5%
same,IC50,HUVEC [3],218 µM
same,inhibition,Liver microsomes [27],26.2%
CCCOC(=O)/C=C/c1coc2cc(O)ccc2c1=O,"viability at 24 h, 110 ug/ml",[28],97%
same,inhibition at 110 µg/mL,HUVEC [29],63.5%
same,IC50,HUVEC [3],349 µM
same,inhibition,Liver microsomes [30],39.8%
O=c1ccoc2ccccc12 [CHROMONE],"viability at 24 h, 90 ug/ml",[1],95%
same,inhibition at 90 µg/mL,HUVEC [2],47.5%
same,inhibition,Liver microsomes [4],25.4%
